Data taken from ChEMBL document CHEMBL1149184, “Development of a new type of allosteric modulator of muscarinic receptors: hybrids of the antagonist AF-DX 384 and the hexamethonio derivative W84” (J Med Chem, 2004).

What was measured:
[1] = system: Muscarinic acetylcholine receptor M2 (Cavia porcellus); test: Palpha towards Muscarinic acetylcholine receptor M2 in guinea pig using [3H]NMS as a radioligand
[2] = system: Muscarinic acetylcholine receptor M2 (Cavia porcellus); test: Palpha towards Muscarinic acetylcholine receptor M2 in guinea pig using [3H]-AF-DX 384 as a radioligand
[3] = system: Muscarinic acetylcholine receptor M2 (Cavia porcellus); test: Half-maximally reduction towards muscarinic 2 receptor in guinea pig using [3H]-AF-DX 384 as a radioligand
[4] = system: Muscarinic acetylcholine receptor M2 (Cavia porcellus); test: Binding affinity towards Muscarinic acetylcholine receptor M2 in guinea pig using [3H]-NMS as a radioligand
[5] = system: Muscarinic acetylcholine receptor M2 (Cavia porcellus); test: Emax dissociation towards Muscarinic acetylcholine receptor M2 in guinea pig using [3H]NMS as a radioligand
[6] = system: Muscarinic acetylcholine receptor M2 (Cavia porcellus); test: Half-maximal reduction towards Muscarinic acetylcholine receptor M2 in guinea pig using [3H]NMS as a radioligand
[7] = system: Muscarinic acetylcholine receptor M2 (Cavia porcellus); test: Emax dissociation towards Muscarinic acetylcholine receptor M2 in guinea pig using [3H]AF-DX 384 as a radioligand
[8] = system: Muscarinic acetylcholine receptor M2 (Cavia porcellus); test: Binding affinity towards Muscarinic acetylcholine receptor M2 in guinea pig using [3H]-AF-DX 384 as a radioligand
[9] = molecular target: T1, Muscarinic acetylcholine receptor M2 (Sus scrofa) (UniProt P06199); test: Emax dissociation towards Muscarinic acetylcholine receptor M2 in porcine heart using [3H]NMS as a radioligand
T1 sequence (whole entry): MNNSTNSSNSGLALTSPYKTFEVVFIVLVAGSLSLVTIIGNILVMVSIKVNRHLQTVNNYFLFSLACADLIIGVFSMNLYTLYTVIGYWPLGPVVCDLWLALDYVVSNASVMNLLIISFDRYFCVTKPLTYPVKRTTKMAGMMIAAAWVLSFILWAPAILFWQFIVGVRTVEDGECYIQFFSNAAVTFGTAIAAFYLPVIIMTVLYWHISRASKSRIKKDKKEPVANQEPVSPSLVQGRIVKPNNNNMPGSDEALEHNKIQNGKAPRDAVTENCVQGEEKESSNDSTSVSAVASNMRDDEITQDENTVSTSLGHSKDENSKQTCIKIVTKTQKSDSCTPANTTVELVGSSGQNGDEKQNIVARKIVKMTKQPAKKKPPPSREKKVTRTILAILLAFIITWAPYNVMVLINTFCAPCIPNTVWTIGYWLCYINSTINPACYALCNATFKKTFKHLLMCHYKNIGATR
Method in brief: (§1)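 Dissociation assay at 37 °C on porcine cardiac membranes in Mg/Tris buffer, pH 7.3. Membranes were preincubated 30 min with 0.2 nM [3H]NMS, then dissociation was started with 1 μM atropine ± test compound and tracked for 120 min. Apparent dissociation rate constants k-1 against log concentration were fitted with a four-parameter logistic curve.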

[10] = molecular target: T1, Muscarinic acetylcholine receptor M2 (Sus scrofa); test: Palpha towards Muscarinic acetylcholine receptor M2 in porcine heart using [3H]NMS as a radioligand
Method in brief: (§2)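 Porcine heart membranes with 0.2 nM [3H]NMS at 37 °C in 3 mM MgHPO4 / 50 mM Tris-HCl, pH 7.3, and varying test-compound concentrations. Incubation was 120–360 min to reach equilibrium. Nonspecific binding was taken with 1 μM atropine. Bound label was filtered and counted. Curves were fitted to the ternary complex model of allosteric interaction. Three to four independent experiments.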

[11] = molecular target: T1, Muscarinic acetylcholine receptor M2 (Sus scrofa); test: Half-maximal reduction towards Muscarinic acetylcholine receptor M2 in porcine heart using [3H]NMS as a radioligand
Method in brief: as §1

[12] = molecular target: T1, Muscarinic acetylcholine receptor M2 (Sus scrofa); test: Binding affinity towards Muscarinic acetylcholine receptor M2 in porcine heart using [3H]NMS as a radioligand
Method in brief: as §2

Palpha [1] | Palpha [2] | pEC0.5,diss [3] | pKA [4] | Emax,diss [5] [%] | pEC0.5,diss [6] | Emax,diss [7] [%] | pKA [8] | Emax,diss [9] [%] | Palpha [10] | pEC0.5,diss [11] | pKA [12] | Compound
-1.21 | < -2 | 3 | 3.95 | 100 | 3.21 | 25 | 4.51 |  |  |  |  | C[N+](C)(C)CCCN1C(=O)c2ccccc2C1=O
-1.03 | < -2 | 3.33 | 4.12 | 100 | 3.35 | 34 | 4.44 |  |  |  |  | CC[N+](C)(C)CCCN1C(=O)c2ccccc2C1=O
 |  |  |  |  |  |  |  | 100 | < -2 | 4.65 | 8.14 | CCCN(CCC)CC1CCCCN1CCNC(=O)N1c2ccccc2C(=O)Nc2cccnc21 (stereo not given)
 |  |  |  |  |  |  |  | 76 | -1.8 | 4.95 | 8.01 | CCCN(CCCN1C(=O)CCC1=O)CC1CCCCN1CCNC(=O)N1c2ccccc2C(=O)Nc2cccnc21 (stereo not given)
-0.49 | -1.56 | 3.67 | 5.24 | 100 | 4.82 | 68 | 5.93 |  |  |  |  | C[N+](C)(CCCCCC[N+](C)(C)CCCN1C(=O)c2ccccc2C1=O)CCCN1C(=O)CCC1=O
-0.78 | < -2 | 2.98 | 3.55 | 90 | 3.76 | 73 | 4.1 |  |  |  |  | CCC[N+](C)(C)CCCN1C(=O)c2ccccc2C1=O
 |  |  |  |  |  |  |  | 100 | -0.58 | 6.78 | 6.83 | CCCN(CCCCCC[N+](C)(C)CCCN1C(=O)c2ccccc2C1=O)CC1CCCCN1CCNC(=O)N1c2ccccc2C(=O)Nc2cccnc21 (stereo not given)
-1.55 | -1.35 | 4.11 | 5.08 | 100 | 4.06 | 82 | 5.8 |  |  |  |  | CCCCCC[N+](C)(C)CCCN1C(=O)c2ccccc2C1=O
 |  |  |  |  |  |  |  | 100 | 1.07 | 6.87 | 5.89 | CCCN(CCCN1C(=O)c2ccccc2C1=O)CC1CCCCN1CCNC(=O)N1c2ccccc2C(=O)Nc2cccnc21 (stereo not given)
 |  |  |  |  |  |  |  | 100 | 0.05 | 6.75 | 6.71 | CCCN(CCCCCCN1C(=O)c2ccccc2C1=O)CC1CCCCN1CCNC(=O)N1c2ccccc2C(=O)Nc2cccnc21 (stereo not given)
